Data reported in article PMC4838375 (Nucleic Acids Research, 2016).

Assay: 15N relaxation, tumbling correlation time
Assay type: physicochemical, murine
Conditions: 15N relaxation (R2/R1), free protein, 600 MHz, 295 K
Procedure, shortened: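 Uniformly ¹⁵N-labelled domain expressed in E. coli BL21(DE3) on ¹⁵NH₄Cl minimal medium. Typical sample 0.3–0.4 mM in 20 mM sodium phosphate pH 6.3, 0.15 M NaCl, 2 mM DTT, 50 μM ZnCl₂. R1 sampled at 13 delays (50–2000 ms), R2 at 11 (12–244 ms), with heating compensation, random order and 2.5 s recovery. Duplicates fitted to two-parameter exponentials. τc from R2/R1, using non-overlapped residues with hetNOE > 0.65.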

B1: PHDVC5HCHNSD1: Murine NSD1 PHDvC5HCH (Glu2117–Asp2207), tandem domain, human residue numbering Glu2116–Asp2206 (protein, UniProt O88491 2117-2207, looked up, fragment)
chain: REYVPPTATSPPSPGTQPKEQSSEMATQGPKKSDQPPTDATQLLPLSKKALTGSCQRPLLPERPPERTDSSSHLLDRIRDLAGSGTKSQSL
correlation time (free): 7.96±0.41 ns
